Calls of active or inactive are those of the source. The calls are words filed in the database; no cut-off is given here.
What was measured:
Mus musculus [1] = experiment: Induction of M2 polarization in C57BL/6J mouse model of MOG (35 to 55 residues)/pertussis toxin/complete Freund's adjuvant-induced experimental allergic encephalomyelitis assessed as CD206 level in spleen at 200 mg/kg, ig administered daily starting from 7 days post-immunization measured after 13 to 19 days post-immunization by flow cytometry analysis (reference value: 23.4%); format: functional
Outline: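 MOG35-55/CFA EAE mice were dosed daily in saline from day 7 and sampled between days 13 and 19. Cells came from spleen and dLN by mechanical dissociation and from CNS by collagenase IV/Percoll. They were stained for F4/80 with CD206 (M2) or CD86 (M1), and each was read by flow cytometry as a percentage of total F4/80+ macrophages.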

Mus musculus [2] = experiment: Antiinflammatory activity in C57BL/6J mouse model of MOG (35 to 55 residues)/pertussis toxin/complete Freund's adjuvant-induced experimental allergic encephalomyelitis assessed as reduction in demyelination in spinal cord at 200 mg/kg, ig administered daily starting from 7 days post-immunization measured after 14 days post-immunization by LFB staining based microscopic analysis; format: functional, organism-based
Outline: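 EAE mice dosed daily in saline from day 7 were perfused with PBS and fixed in 4% PFA on day 14; spinal cords were taken. For LFB, frozen OCT sections sat 3 h in 0.1% Luxol Fast Blue at 56-60°C, were differentiated in 0.05% lithium carbonate for 10-12 s, cleared in 70% ethanol, dehydrated and mounted. For H&E, paraffin sections were stained to assess inflammation.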

BMDM [3] = experiment: Inhibition of LPS-induced M1 polarization in C57BL/6J mouse BMDM cells assessed as down regulation of CD86 expression at 300 nM measured after 24 hrs by FACS analysis; format: functional, cell-based
Outline: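 BMDMs pretreated with 50 ng/ml LPS for 24 h, then given compound (300 nM, or a range of concentrations) for 24 h. Stained for F4/80 and CD86; % CD86+F4/80+ cells read by flow cytometry. Mean ± SEM, at least three independent experiments.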

BMDM [4] = experiment: Modulation of M2 polarization in C57BL/6J mouse BMDM cells assessed as up regulation of CD206 expression at 300 nM measured after 24 hrs by FACS analysis; format: functional, cell-based
Outline: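 BMDMs exposed to compound (300 nM, or a range of concentrations) for 24 h. Stained for F4/80 and CD206; % CD206+F4/80+ cells read by flow cytometry. Mean ± SEM, at least three independent experiments.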

RAW264.7 [5] = experiment: Modulation of M2 polarization in mouse RAW264.7 cells assessed as up regulation of IL13 mRNA expression at 300 nM measured after 24 hrs by qRT-PCR analysis; format: functional, cell-based
[6] = AUC (0 to t) in Sprague-Dawley rat at 10 mg/kg, iv administered as single dose by LC/MS analysis; format: ADME, organism-based; conditions: in vivo
Outline: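 Single dose in rats; venous blood (100 µL) drawn at 0, 0.5, 1, 2, 4, 8 and 12 h, plasma separated by centrifugation and held at -20 °C. Compound measured by LC/MS; Cmax, Tmax, t1/2 and AUC derived from the concentration–time data.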

[7] = Ratio of AUC (0 to t) to AUC (0 to infinity) in Sprague-Dawley rat at 50 mg/kg, po administered as single dose via gavage; format: ADME, organism-based; conditions: in vivo
RAW264.7 [8] = experiment: Modulation of M1 polarization in mouse RAW264.7 cells assessed as change in Mcp1 mRNA expression at 300 nM measured after 24 hrs by qRT-PCR analysis relative to control; format: functional, cell-based; conditions: RAW264.7, 24 h, read-out: FC
Outline: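 RAW264.7 cells (DMEM, 10% FBS) exposed 24 h to 300 nM compound alone; LPS 50 ng/ml as positive control. Mcp1 mRNA by qRT-PCR; fold change = dosed group level / control group level.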

BMDM [9] = experiment: Antiinflammatory activity in LPS-induced C57BL/6J mouse BMDM cells assessed as suppression of M1 macrophage-stimulated CD4 positive T-cell proliferation at 300 nM preincubated for 48 hrs followed by CD4 positive T-cell addition and measured after 72 hrs by CFSE dye based FACS analysis; format: functional
Outline: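 BMDMs given 300 nM compound with 50 ng/ml LPS for 48 h on day 5 of differentiation; drug removed day 7. Cells then cocultured 1:1 with CFSE-labelled negatively selected naïve CD4+ T cells plus 500 ng/ml anti-CD3 and 500 ng/ml anti-CD28. T-cell proliferation (CFSE MFI, % proliferated) read by flow cytometry after 72 h. Mean ± SEM, at least three independent experiments.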

[10] = biological target: RAC-alpha serine/threonine-protein kinase (Mus musculus) (UniProt P31750); experiment: Stimulation of AKT phosphorylation at 473 residue in mouse RAW264.7 cells at 300 nM measured after 4 to 24 hrs by Western blot analysis; format: cell-based
Chain of RAC-alpha serine/threonine-protein kinase (Mus musculus) (P31750 whole entry): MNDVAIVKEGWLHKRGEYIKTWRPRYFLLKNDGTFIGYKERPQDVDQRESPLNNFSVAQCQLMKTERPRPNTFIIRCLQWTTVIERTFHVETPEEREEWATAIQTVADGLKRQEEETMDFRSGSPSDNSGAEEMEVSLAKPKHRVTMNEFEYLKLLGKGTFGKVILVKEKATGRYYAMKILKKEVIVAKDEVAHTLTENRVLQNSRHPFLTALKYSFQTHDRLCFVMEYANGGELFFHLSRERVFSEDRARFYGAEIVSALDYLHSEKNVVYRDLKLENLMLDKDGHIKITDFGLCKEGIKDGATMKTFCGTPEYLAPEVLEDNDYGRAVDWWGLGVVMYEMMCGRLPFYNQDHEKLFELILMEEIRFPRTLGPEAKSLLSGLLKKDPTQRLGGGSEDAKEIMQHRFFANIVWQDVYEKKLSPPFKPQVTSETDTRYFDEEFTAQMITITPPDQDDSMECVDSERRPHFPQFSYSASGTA
Outline: (§1)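 Cell lysates separated by SDS-PAGE, transferred to PVDF and probed for Akt, p-Akt(308), p-Akt(473), Stat3, p-Stat3(Y705), Stat6 and p-Stat6; ECL detection, GAPDH as loading control.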

[11] = biological target: T1, Signal transducer and transcription activator 6 (Mus musculus) (UniProt P52633); experiment: Stimulation of STAT6 phosphorylation at […] residue in mouse RAW264.7 cells at 300 nM measured after 4 to 24 hrs by Western blot analysis; format: cell-based; outline: as §1
T1 sequence (whole entry): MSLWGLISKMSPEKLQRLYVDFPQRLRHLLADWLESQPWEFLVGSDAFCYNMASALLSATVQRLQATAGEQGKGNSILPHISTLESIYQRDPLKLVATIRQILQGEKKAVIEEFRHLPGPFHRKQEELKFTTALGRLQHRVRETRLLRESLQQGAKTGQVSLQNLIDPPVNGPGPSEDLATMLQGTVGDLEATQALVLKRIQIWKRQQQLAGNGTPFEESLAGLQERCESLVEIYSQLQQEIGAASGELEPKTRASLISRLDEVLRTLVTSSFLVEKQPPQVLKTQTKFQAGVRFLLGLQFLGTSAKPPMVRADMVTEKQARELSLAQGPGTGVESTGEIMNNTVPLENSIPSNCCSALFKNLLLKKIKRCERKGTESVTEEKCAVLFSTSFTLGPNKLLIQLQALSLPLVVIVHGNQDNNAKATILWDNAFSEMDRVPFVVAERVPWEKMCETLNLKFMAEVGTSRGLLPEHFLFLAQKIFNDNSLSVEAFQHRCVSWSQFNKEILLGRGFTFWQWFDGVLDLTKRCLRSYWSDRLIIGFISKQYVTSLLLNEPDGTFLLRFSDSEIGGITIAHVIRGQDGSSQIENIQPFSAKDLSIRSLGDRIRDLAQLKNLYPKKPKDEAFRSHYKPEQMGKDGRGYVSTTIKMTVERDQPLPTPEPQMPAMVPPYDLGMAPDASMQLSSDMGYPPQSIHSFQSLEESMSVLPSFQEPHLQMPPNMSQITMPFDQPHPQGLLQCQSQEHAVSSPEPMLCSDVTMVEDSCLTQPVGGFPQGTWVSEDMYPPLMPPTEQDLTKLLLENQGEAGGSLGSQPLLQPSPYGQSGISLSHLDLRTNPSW

Compound: Cl.Cn1ncc(Cl)c1-c1ccc(C(=O)N[C@@H]2CNCC[C@H]2c2cccc(F)c2)cc1
- Activity (Mus musculus [1]): 37.2%
- Activity (Mus musculus [2]): Active
- inhibition (BMDM [3]): Active
- Activity (BMDM [4]): Active
- Activity (RAW264.7 [5]): Active
- AUC(0-t) [6]: 1840 ng·h/mL
- Ratio AUC [7]: 98.425%
- fold induction at 0.3 µM (RAW264.7 [8]): 1.47
- Activity (BMDM [9]): Active
- Activity [10]: Active
- Activity [11]: inactive
